Results on 16 molecules are retold here after ChEMBL document CHEMBL2151039, “Discovery and development of α7 nicotinic acetylcholine receptor modulators” (J Med Chem, 2011).

By inhibition is commonly meant the drop in the measured response relative to a control, in per cent. For orientation: EC50 means the midpoint of the concentration-response curve. As usually defined, the Ki is a dissociation constant, usually derived from enzyme kinetics or from competition with a known ligand. A word on the IC50: it is the concentration that inhibits the measured activity by half. As usually defined, the Emax is the size of the effect at its maximum, as opposed to the concentration needed.

Assay [1] addresses T1, 5-hydroxytryptamine receptor 3A (Homo sapiens) (UniProt P46098).
T1 sequence (whole entry): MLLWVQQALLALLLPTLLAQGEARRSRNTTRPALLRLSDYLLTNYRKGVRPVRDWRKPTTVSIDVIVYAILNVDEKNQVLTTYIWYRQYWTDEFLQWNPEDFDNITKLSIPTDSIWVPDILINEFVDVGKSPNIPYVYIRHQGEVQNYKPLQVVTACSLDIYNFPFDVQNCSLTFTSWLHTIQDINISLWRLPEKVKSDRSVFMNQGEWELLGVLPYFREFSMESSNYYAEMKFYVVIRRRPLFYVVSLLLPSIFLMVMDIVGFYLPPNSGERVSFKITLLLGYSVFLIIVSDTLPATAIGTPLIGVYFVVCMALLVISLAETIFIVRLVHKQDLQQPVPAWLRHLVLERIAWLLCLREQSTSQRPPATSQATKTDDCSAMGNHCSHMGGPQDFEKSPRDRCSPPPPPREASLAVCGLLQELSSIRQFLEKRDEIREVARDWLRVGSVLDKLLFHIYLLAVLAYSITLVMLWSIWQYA
Briefly: Binding affinity to human 5HT3 receptor at 10 uM by radioligand binding assay.

Assay [2] deals with T2, Neuronal acetylcholine receptor subunit alpha-7 (Homo sapiens, UniProt P36544). Put plainly: Intrinsic activity at human alpha7 nAChR expressed in Xenopus oocytes relative to acetylcholine. It is filed as cell-based. Conditions: Oocyte.
Assay [3] has as its target T2, Neuronal acetylcholine receptor subunit alpha-7. Put plainly: Intrinsic activity at human alpha7 nAChR expressed in GH4C1 cells relative to acetylcholine. Format: cell-based. As to conditions: GH4-C1.
Assay [4] has the same target. Put plainly: Partial agonist activity at human alpha7 nAChR expressed in GH4C1 cells relative to acetylcholine. It is filed as functional, cell-based, GH4-C1.
The target is the same in assay [5]. Briefly: Binding affinity to alpha7 nAChR.
Assay [6] has as its target T3, 5-hydroxytryptamine receptor 3A (Homo sapiens, UniProt P46098).
T3 sequence (P46098 whole entry): T1 sequence (whole entry)
Put plainly: Inhibition of 5HT3 receptor.

In assay [7] the target is T2, Neuronal acetylcholine receptor subunit alpha-7. Briefly: Agonist activity at alpha7 nAChR. Format: functional.
For assay [8], the target named is T3, 5-hydroxytryptamine receptor 3A. Briefly: Binding affinity to 5HT3 receptor.
The target in assay [9] is T2, Neuronal acetylcholine receptor subunit alpha-7. Put plainly: Agonist activity at alpha7 nAChR at 32 uM. Format: functional.
The species named for assay [10] is Rattus norvegicus. Put plainly: Procognitive effect in rat assessed as working memories by novel object recognition test. Format: functional. As to conditions: read-out: MED.
The species entered for assay [11] is Rattus norvegicus. Briefly: Procognitive effect in rat assessed as spartial reference memories by novel object recognition test. It is filed as functional. As to conditions: read-out: MED.
In assay [12] the test system is Rattus norvegicus. Put plainly: Sensory gating restoration in phencyclidine-induced impairment ip dosed rat schizophrenia model. Format: functional. As to conditions: read-out: MED. The procedure, abridged: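 Young and aged rats with phencyclidine-induced impairment, a model of sensory gating restoration in schizophrenia. Intraperitoneal dosing. Reported as minimum effective dose (MED), in mg/kg ip.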

In assay [13] the test system is Rattus norvegicus. Briefly: Procognitive effect in po dosed rat assessed as episodic memories by novel object recognition test. It is filed as functional. Conditions: read-out: MED. The procedure, abridged: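 Rats dosed orally (po) in a novel object recognition test of episodic memory. Reported as minimum effective dose (MED), in mg/kg.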
Assay [14] deals with T3, 5-hydroxytryptamine receptor 3A. Briefly: Antagonist activity at 5HT3 receptor expressed in Xenopus oocyte. It is filed as functional.
Assay [15] deals with T2, Neuronal acetylcholine receptor subunit alpha-7. Briefly: Agonist activity at human alpha7 nAChR expressed in QM7 cells. Format: functional, cell-based.
For assay [16] the target is unchanged. Put plainly: Agonist activity at human alpha7 nAChR expressed in Xenopus oocyte. Format: functional.
Assay [17] has the same target. Put plainly: Partial agonist activity at human alpha7 nAChR by whole cell patch clamp assay relative to acetylcholine. Format: functional. The procedure, abridged: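 Human α7 nAChR expressed in Xenopus oocytes and in QM7 cells. Whole-cell patch-clamp recording. Agonist efficacy is given as % of the acetylcholine response, and EC50 is derived per expression system.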
Background: The patch-clamp technique gives a direct electrical read-out from membranes.

In assay [18] the target is Neuronal acetylcholine receptor subunit alpha-7 (Macaca mulatta) (UniProt Q866A2). Briefly: Agonist activity at wild type monkey alpha7 nAChR by whole cell patch clamp assay relative to control. Format: functional.
Assay [19] deals with Neuronal acetylcholine receptor subunit alpha-7 (Macaca mulatta, UniProt Q866A2). Put plainly: Agonist activity at wild type monkey alpha7 nAChR by whole cell patch clamp assay. Format: functional.
For assay [20], the target named is T4, Neuronal acetylcholine receptor subunit alpha-7 (Rattus norvegicus, UniProt Q05941). Briefly: Displacement of [3H]-MLA from alpha7 nAChR in rat brain membranes. Format: cell membranes. (In a radioligand displacement assay an active substance lowers the binding of a labelled ligand.)
For assay [21], the target named is T2, Neuronal acetylcholine receptor subunit alpha-7. Put plainly: Binding affinity to human alpha7 nAchR.
Assay [22] deals with 5-hydroxytryptamine receptor 3A (Mus musculus) (UniProt P23979). Briefly: Antagonist activity at 5HT3 receptor expressed in N1E115 cells.
For assay [23], the target named is T2, Neuronal acetylcholine receptor subunit alpha-7. Briefly: Agonist activity at human alpha7 nAChR expressed in Xenopus oocytes relative to acetylcholine. Format: functional, cell-based. Conditions: Oocyte.
Assay [24] has as its target T4, Neuronal acetylcholine receptor subunit alpha-7. Briefly: Binding affinity to alpha7 nAChR in rat hippocampal membranes. It is filed as cell membranes, Hippocampus.
For assay [25], the target named is Voltage-gated inwardly rectifying potassium channel KCNH2 (Homo sapiens, UniProt Q12809). Put plainly: Inhibition of human ERG.
Assay [26] has as its target T2, Neuronal acetylcholine receptor subunit alpha-7. Briefly: Agonist activity at human alpha7 nAChR relative to control. Format: functional.
Assay [27] shares this target. Briefly: Agonist activity at human alpha7 nAChR. Format: functional.
The test system of assay [28] is Rattus norvegicus. Briefly: Reversal of apomorphine-induced prepulse inhibition in po dosed rat. It is filed as functional. As to conditions: read-out: MED. In a few lines: (§1)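 Prepulse inhibition disrupted by apomorphine in mice and in rats. Test drug given orally. Reversal reported as minimum effective dose (MED), in mg/kg po.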
In assay [29] the test system is Mus musculus. Briefly: Reversal of apomorphine-induced prepulse inhibition in po dosed mouse. It is filed as functional. Conditions: read-out: MED. The procedure, abridged:
as §1

The subject of assay [30] is Rattus norvegicus. Briefly: Cognitive enhancing effect in po dosed rat short-term working memory by novel object recognition paradigm. It is filed as functional. Conditions: read-out: MED.
Assay [31] deals with T1, 5-hydroxytryptamine receptor 3A (Homo sapiens). Put plainly: Agonist activity at human 5HT3A at 100 uM relative to control. It is filed as functional.
Assay [32] concerns the target T5, 5-hydroxytryptamine receptor 3A (Mus musculus) (UniProt P23979).
T5 sequence (whole entry): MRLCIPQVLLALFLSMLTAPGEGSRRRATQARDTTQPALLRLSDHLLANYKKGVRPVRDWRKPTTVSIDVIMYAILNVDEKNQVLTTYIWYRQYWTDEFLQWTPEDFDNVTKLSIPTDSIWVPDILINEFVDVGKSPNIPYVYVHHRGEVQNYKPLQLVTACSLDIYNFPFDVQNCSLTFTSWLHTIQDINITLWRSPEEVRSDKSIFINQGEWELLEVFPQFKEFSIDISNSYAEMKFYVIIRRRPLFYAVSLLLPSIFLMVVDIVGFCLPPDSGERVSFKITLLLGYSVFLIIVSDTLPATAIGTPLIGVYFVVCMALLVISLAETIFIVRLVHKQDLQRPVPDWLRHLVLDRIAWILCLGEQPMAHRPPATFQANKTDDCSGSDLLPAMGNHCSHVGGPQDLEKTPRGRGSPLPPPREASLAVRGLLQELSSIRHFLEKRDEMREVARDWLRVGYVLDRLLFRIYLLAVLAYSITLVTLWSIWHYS
Put plainly: Binding affinity to mouse 5HT3 receptor at 10 uM by radioligand binding assay.

The nature of assay [33]: Inhibition of sodium channel site 2.
Assay [34] in a line: Inhibition of non-selective opioid receptor.

T2 sequence (P36544 whole entry): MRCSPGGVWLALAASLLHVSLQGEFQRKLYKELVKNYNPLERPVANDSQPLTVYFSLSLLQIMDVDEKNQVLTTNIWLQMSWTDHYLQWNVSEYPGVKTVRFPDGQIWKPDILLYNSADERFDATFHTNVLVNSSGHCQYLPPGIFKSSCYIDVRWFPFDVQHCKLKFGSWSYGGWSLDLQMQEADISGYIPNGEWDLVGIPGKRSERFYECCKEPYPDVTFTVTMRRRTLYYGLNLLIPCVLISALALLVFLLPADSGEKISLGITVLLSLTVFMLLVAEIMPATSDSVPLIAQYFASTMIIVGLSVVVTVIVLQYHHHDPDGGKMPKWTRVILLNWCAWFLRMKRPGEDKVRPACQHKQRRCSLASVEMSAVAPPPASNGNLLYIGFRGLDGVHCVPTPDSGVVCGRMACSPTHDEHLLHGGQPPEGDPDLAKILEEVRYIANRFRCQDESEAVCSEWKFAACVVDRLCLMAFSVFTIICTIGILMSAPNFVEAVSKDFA
T4 sequence (Q05941 whole entry): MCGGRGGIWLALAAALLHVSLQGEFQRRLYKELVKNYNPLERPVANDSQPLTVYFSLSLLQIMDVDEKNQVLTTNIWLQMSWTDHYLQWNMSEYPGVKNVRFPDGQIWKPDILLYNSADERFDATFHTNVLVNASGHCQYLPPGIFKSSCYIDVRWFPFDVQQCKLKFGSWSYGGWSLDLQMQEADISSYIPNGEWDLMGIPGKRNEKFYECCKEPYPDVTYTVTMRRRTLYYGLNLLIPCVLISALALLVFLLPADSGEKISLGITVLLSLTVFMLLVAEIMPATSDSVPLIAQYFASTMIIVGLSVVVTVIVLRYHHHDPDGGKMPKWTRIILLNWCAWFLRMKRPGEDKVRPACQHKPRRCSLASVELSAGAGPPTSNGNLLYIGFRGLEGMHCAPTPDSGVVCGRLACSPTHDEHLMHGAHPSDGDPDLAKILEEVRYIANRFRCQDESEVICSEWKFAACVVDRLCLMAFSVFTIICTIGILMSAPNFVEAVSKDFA
Neuronal acetylcholine receptor subunit alpha-7 (Macaca mulatta), sequence (Q866A2 whole entry): as the sequence (P36544 whole entry) above, with P5Q, N193S, R208K, V395M, V398A counted along it
Neuronal acetylcholine receptor subunit alpha-7 (Macaca mulatta, UniProt Q866A2), sequence (Q866A2 whole entry): as the sequence (P36544 whole entry) above, with P5Q, N193S, R208K, V395M, V398A counted along it
Voltage-gated inwardly rectifying potassium channel KCNH2, sequence (Q12809 whole entry): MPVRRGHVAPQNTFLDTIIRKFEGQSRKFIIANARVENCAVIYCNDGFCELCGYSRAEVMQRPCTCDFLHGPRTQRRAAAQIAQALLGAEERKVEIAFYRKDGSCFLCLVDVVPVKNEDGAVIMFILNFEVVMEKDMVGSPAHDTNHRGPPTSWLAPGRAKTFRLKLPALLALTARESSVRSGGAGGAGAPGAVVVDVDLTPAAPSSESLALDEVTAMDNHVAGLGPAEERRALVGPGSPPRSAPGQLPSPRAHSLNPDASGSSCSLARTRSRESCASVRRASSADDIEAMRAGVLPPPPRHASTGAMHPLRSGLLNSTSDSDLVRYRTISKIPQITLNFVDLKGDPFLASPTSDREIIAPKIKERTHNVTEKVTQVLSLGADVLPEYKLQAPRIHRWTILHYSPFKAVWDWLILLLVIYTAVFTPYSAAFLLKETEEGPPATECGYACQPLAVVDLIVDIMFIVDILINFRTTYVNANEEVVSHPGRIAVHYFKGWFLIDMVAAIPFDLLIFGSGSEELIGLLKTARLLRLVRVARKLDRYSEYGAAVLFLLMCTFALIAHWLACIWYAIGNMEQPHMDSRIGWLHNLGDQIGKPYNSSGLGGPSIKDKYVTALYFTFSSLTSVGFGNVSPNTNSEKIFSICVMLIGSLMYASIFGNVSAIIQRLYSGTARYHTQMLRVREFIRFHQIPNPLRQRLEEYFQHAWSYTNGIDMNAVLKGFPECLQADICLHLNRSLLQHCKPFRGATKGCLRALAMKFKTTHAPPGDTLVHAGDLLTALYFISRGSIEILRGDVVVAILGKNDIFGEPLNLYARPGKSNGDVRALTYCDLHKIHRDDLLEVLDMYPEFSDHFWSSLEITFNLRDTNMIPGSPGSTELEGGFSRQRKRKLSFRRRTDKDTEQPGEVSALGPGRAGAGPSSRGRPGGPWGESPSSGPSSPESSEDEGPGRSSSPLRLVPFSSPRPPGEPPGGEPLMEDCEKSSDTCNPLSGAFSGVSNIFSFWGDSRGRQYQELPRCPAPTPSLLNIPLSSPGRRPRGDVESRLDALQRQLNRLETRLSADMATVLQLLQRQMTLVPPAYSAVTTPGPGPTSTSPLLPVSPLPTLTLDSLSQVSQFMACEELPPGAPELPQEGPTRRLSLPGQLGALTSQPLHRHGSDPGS

Regarding `O=C(Oc1ccc(Br)cc1)N1CCN2CCC1CC2` [SSR180711], the inhibition in [1] was < 50%. In addition, the Intrinsic activity in assay [2] turned out to be 51%; in assay [3] it was 36%. In addition, the EC50 in assay [4] turned out to be 900 nM.

On to `O=C1O[C@]2(CN3CCC2CC3)CN1c1ccc(Cl)s1`, for which, in assay [5], the Ki worked out at 9 nM.

Regarding `O=C(N[C@H]1CN2CCC1CC2)c1ccc2occc2c1`, in [6], the IC50 was found to be 580 nM. In addition, the Ki in [5] is 1.6 nM; in assay [8], 663 nM. The molecule further came in with an EC50 in [7] of 43 nM.

As to `O=C(Oc1ccccc1)N1CCN2CCC1CC2`, the Ki amounted to 739 nM in assay [5] and 3990 nM in [8]. In assay [9], the Activity worked out at 99%.

Take `O=C(N[C@@H]1CN2CCC1CC2)c1n[nH]c2ccccc12` [FACINICLINE]: the minimal effective dose in [10] was 1 mg/kg; in [11] it was 1 mg/kg; in [12], 0.03 mg/kg; in assay [13], 1 mg/kg. Further, the IC50 turned out to be 2.8 nM in assay [14] and 32.7 nM in assay [22]. Besides, the EC50 is 7700 nM in assay [15], 800 nM in assay [16] and 400 nM in [19]. In [17], this molecule displayed an Activity of 63%. Besides, the Emax in assay [18] was 67%. The Ki in [20] came out at 10 nM; in assay [6] it was 2 nM; in assay [21], 6 nM.

On to `Clc1cnc2nc(N3CCN4CCC3CC4)oc2c1`, for which the Ki in assay [5] stood at 1 nM; in [8], 1370 nM. Also, a half-maximal response in [7] (EC50) required 160 nM.

In the case of `O=C(NCCCCN1CCCCC1)Nc1ccc(-c2cccnc2)cc1`, the EC50 in [7] came to 120 nM.

On to `c1ccc2oc(N3CCN4CCC3CC4)nc2c1`, for which the results for the Ki in [5] and in [8] were 22.5 nM and 13 nM, respectively. Besides, the Activity in assay [9] worked out at 183%.

As for `O=C(N[C@H]1CN2CCC1CC2)c1cc2cccc(Cl)c2s1` [ENCENICLINE], in assay [8], the IC50 was 299 nM.

As to `O=C(N[C@H]1CN2CCC1CC2)c1ccc2ccsc2c1`, in assay [6], 188 nM corresponded to half-maximal inhibition (IC50). For the same molecule, the Ki in [5] came to 2.1 nM; in assay [8] it was 174 nM. Besides, it took 48 nM to reach a half-maximal effect in assay [7] (EC50).

`O=C1O[C@]2(CN3CCC2CC3)CN1c1cccs1` returned a Ki in assay [5] of 80 nM.

In the case of `c1cncc(C2CCC3CCN2CC3)c1` (stereo unspecified), in assay [23], the Emax was 100%. Also, the inhibition in assay [1] is < 50%. In addition, in assay [24], the Ki was 11 nM. The EC50 in [16] worked out at 440 nM.

Turning to `O=C(CCCCN1CCCCC1)Nc1ccc(-c2cccnc2)cc1`, the EC50 in assay [7] came to 350 nM.

On to `c1cc(-c2cnc3c(c2)C[C@@]2(CN4CCC2CC4)O3)co1`, for which, in assay [25], 1600 nM corresponded to half-maximal inhibition (IC50). This molecule also returned an Emax in assay [26] of 40%. Further, in [27], the EC50 came out at 470 nM. This molecule yielded a Ki in [21] of 0.03 nM.

The molecule `O=C(Nc1ccc(Br)cc1)OC1CN2CCC1CC2` (stereo unspecified) showed a Ki in assay [5] of 167 nM. This molecule also came in with an Activity in assay [9] of 90%.

For the molecule `O=C(N[C@@H]1C2CCN(CC2)[C@H]1Cc1cccnc1)c1cc2ccccc2o1` [BRADANICLINE], the minimal effective dose in [28], in assay [29] and in [30] was 0.3 mg/kg each time. In addition, the Emax amounted to 100% in assay [23] and 15% in [31]. Moreover, the inhibition in assay [1] was 25%; in assay [32], 59%; in assay [33] (concentration not given here), 79%; in assay [34] (concentration not given here) it was 58%. Further, the Ki in assay [33] and in assay [34] was 13000 nM throughout.
